Each structure is given as a SMILES string. Activity calls are given as the source filed them. No cut-off for these calls is given here.

Series [1] concerns Pseudomonas aeruginosa. Description: Synergistic antibacterial activity against Pseudomonas aeruginosa NCTC 13437 assessed as reduction in rifampicin MIC at 8 to 32 microg/ml incubated for overnight by microbroth dilution checkerboard assay. Particulars: dose 8-32 µg/ml. The series is classed as functional, organism-based. In outline: (§1)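 Broth microdilution in Tryptic Soy Broth, with rifampicin in a 2-fold dilution series combined with the second agent. Bacteria were grown overnight in TSB, back-diluted, then incubated with the compounds overnight at 37 °C. MIC was taken as the lowest concentration with no visible growth (<0.1 OD600).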

The subject of series [2] is Klebsiella pneumoniae. Description: Synergistic antibacterial activity against Klebsiella pneumoniae M6 assessed as reduction in rifampicin MIC at 8 to 32 microg/ml incubated for overnight by microbroth dilution checkerboard assay. In kind it is functional, organism-based. The settings on record: dose 8-32 µg/ml. In outline: as §1
Series [3] relates to Cell membrane. Description: Induction of outer membrane permeabilization in Escherichia coli NCTC 12923 assessed as increase fluorescence intensity by measuring NPN uptake factor measured immediately for 2 hrs by fluorescence based analysis. The series is classed as subcellular. In outline: (§2)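 NPN outer-membrane uptake. Overnight TSB cultures (37 °C, 200 rpm) were subcultured 1:20 for 2 h to mid-log, washed, and resuspended in 5 mM HEPES with 5 mM glucose, pH 7.2. Cells were mixed with assay buffer containing 10 µM NPN, then with compound, polymyxin B (positive control) or buffer. Fluorescence (ex 350, em 420 nm) was monitored immediately for 2 h.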

Series [4] deals with Escherichia coli. Description: Synergistic antibacterial activity against Escherichia coli NCTC 12923 assessed as reduction in rifampicin MIC at 32 microg/ml incubated for overnight by microbroth dilution checkerboard assay. The series is classed as functional, organism-based. The settings on record: dose 32.0 µg/ml. In outline:
(§3)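 Checkerboard microdilution under MIC conditions (TSB, overnight, 37 °C). Two-fold series of each agent were combined on one plate before bacteria were added, and single-agent MICs were measured on the same plate. FIC = sum of combination MIC/alone MIC for each agent, taken from the most synergistic well. Three independent repeats, mean ± SD. ≤0.5 was taken as strong synergy and 0.5–<1 as weak.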

Series [5] relates to Klebsiella pneumoniae. Briefly: Potentiation of doxycycline induced antibacterial activity against Klebsiella pneumoniae NCTC 13368. The series is classed as functional, organism-based.
Series [6] concerns Klebsiella pneumoniae. Description: Synergistic antibacterial activity against Klebsiella pneumoniae NCTC 13368 assessed as fractional inhibitory concentration index incubated for overnight in presence of rifampicin by microbroth dilution checker board assay. In kind it is functional. In outline: as §3
Series [7] relates to Pseudomonas aeruginosa. Description: Potentiation of doxycycline induced antibacterial activity against Pseudomonas aeruginosa PAO1. The series is classed as functional, organism-based.
For series [8], the system named is Acinetobacter baumannii. Briefly: Synergistic antibacterial activity against Acinetobacter baumannii AYE assessed as reduction in rifampicin MIC at 32 microg/ml incubated for overnight by microbroth dilution checkerboard assay. The series is classed as functional, organism-based. Particulars: dose 32.0 µg/ml. In outline: as §3
Series [9] is described as follows: Toxicity in Galleria mellonella larvae assessed as reduction in animal survival at 10 to 50 mg/kg measured for 120 hrs. The series is classed as organism-based. Particulars: in vivo, dose 10-50 mg/kg. In outline: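 Wax moth larvae, assumed 300 mg mean weight with 50 µL haemolymph, 10 per group. Each was injected via the front proleg with 10 µL of compound at 50, 20 or 10 mg/kg, or PBS only. Larvae were held at 37 °C for 5 days and scored live/dead every 24 h; dead meant no response to physical stimuli.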

The subject of series [10] is Pseudomonas aeruginosa. Briefly: Synergistic antibacterial activity against Pseudomonas aeruginosa NCTC 13437 assessed as fractional inhibitory concentration index incubated for overnight in presence of rifampicin by microbroth dilution checker board assay. In kind it is functional. In outline: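 Checkerboard microdilution in Tryptic Soy Broth, run like the MIC assay. Overnight TSB cultures were back-diluted to OD 0.01 and added 1:1 to the combined two-fold series of both agents, then incubated overnight at 37 °C. Growth/no-growth was called at <0.1 OD600. MICs alone were read on the same plates. FIC index came from the most synergistic well; three independent repeats, mean ± SD.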

The test system of series [11] is Cell membrane. Briefly: Induction of outer membrane permeabilization in Pseudomonas aeruginosa NCTC 13437 assessed as increase fluorescence intensity by measuring NPN uptake factor measured immediately for 2 hrs by fluorescence based analysis. The series is classed as subcellular. In outline:
as §2

Series [12] concerns Cell membrane. Description: Induction of outer membrane permeabilization in Acinetobacter baumannii AYE assessed as increase fluorescence intensity by measuring NPN uptake factor measured immediately for 2 hrs by fluorescence based analysis. The series is classed as subcellular. In outline: as §2
In series [13] the test system is Escherichia coli. Description: Potentiation of doxycycline induced antibacterial activity against Escherichia coli NCTC 12923. In kind it is functional, organism-based.
Series [14] concerns Cell membrane. Description: Induction of outer membrane permeabilization in Acinetobacter baumannii ATCC 17978 assessed as increase fluorescence intensity by measuring NPN uptake factor measured immediately for 2 hrs by fluorescence based analysis. The series is classed as subcellular. In outline: as §2
Series [15] concerns Klebsiella pneumoniae. Description: Potentiation of doxycycline induced antibacterial activity against Klebsiella pneumoniae M6. The series is classed as functional, organism-based.
Series [16] deals with Pseudomonas aeruginosa. Description: Synergistic antibacterial activity against Pseudomonas aeruginosa PAO1 assessed as reduction in rifampicin MIC at 8 to 32 microg/ml incubated for overnight by microbroth dilution checkerboard assay. In kind it is functional, organism-based. The settings on record: dose 8-32 µg/ml. In outline: as §1
In series [17] the test system is Pseudomonas aeruginosa. Briefly: Potentiation of doxycycline induced antibacterial activity against Pseudomonas aeruginosa NCTC 13437. In kind it is functional, organism-based.
The test system of series [18] is Acinetobacter baumannii. Description: Synergistic antibacterial activity against Acinetobacter baumannii ATCC 17978 assessed as reduction in rifampicin MIC at 32 microg/ml incubated for overnight by microbroth dilution checkerboard assay. The series is classed as functional, organism-based. Particulars: dose 32.0 µg/ml. In outline:
as §3

Series [19] deals with Cell membrane. Briefly: Induction of outer membrane permeabilization in Klebsiella pneumoniae NCTC 13368 assessed as increase fluorescence intensity by measuring NPN uptake factor measured immediately for 2 hrs by fluorescence based analysis. The series is classed as subcellular. In outline:
as §2

Series [20] concerns Klebsiella pneumoniae. Briefly: Synergistic antibacterial activity against Klebsiella pneumoniae NCTC 13368 assessed as reduction in rifampicin MIC at 8 to 64 microg/ml incubated for overnight by microbroth dilution checkerboard assay. In kind it is functional, organism-based. The settings on record: dose 8-64 µg/ml. In outline:
as §3

In the case of `CCCCCCCCCCNC(=N)NCCCCN`, the result with Pseudomonas aeruginosa [1], with Klebsiella pneumoniae [2], in the series with Escherichia coli [4], in the series with Klebsiella pneumoniae [5], in the series with Pseudomonas aeruginosa [7] and in the series with Acinetobacter baumannii [8] was Active. In addition, the result with Escherichia coli [13], with Klebsiella pneumoniae [15], with Pseudomonas aeruginosa [16], with Pseudomonas aeruginosa [17], in the series with Acinetobacter baumannii [18] and with Klebsiella pneumoniae [20] was Active. Also, the Activity is > 1 in the series with Cell membrane [3]; “Non-Toxic” in [9]; > 1 in the series with Cell membrane [11]; > 1 in the series with Cell membrane [12]; > 1 with Cell membrane [14]; > 1 in the series with Cell membrane [19]. Moreover, the “fractional inhibitory concentration index (FICI)” value is 0.1 with Klebsiella pneumoniae [6] and 0.15 in the series with Pseudomonas aeruginosa [10].
